Consider 6 compounds from ChEMBL document CHEMBL1140145, “Identification of non-nucleoside DNA synthesis inhibitors of vaccinia virus by high-throughput screening” (J Med Chem, 2008).

Usually pIC50 stands for −log10 of the IC50, conventionally taken in molar units. Broadly, the pEC50 is the EC50 on a negative log10 scale, so that one unit is a factor of ten.

In data set [1] the test system is Vaccinia virus. Kind of data set: Inhibition of Vaccinia virus DNA synthesis in by rapid plate assay. It counts as functional, organism-based. As to conditions: Orthopoxvirus vaccinia.
The nature of data set [2]: Cytotoxicity against african green monkey BSC1 cells after 72 hrs WST-1 based assay. It counts as cell-based, BSC-1. To be noted: chlorocebus aethiops, read-out: TC50. The procedure, abridged: (§1)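 Uninfected BS-C-1 cells in phenol red-free medium, seeded 5000 (20 h), 1000 (3-day) or 200 (5-day) cells/well, exposed next day to compound in two-fold serial dilutions (top 200 µM; 1% DMSO final) at 37°C. WST-1 added 30 min, A450 read. Triplicates; percent cytotoxicity vs DMSO fitted four-parameter sigmoidal for TC50.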

Data set [3] can be described thus: Selectivity index, TC50 for african green monkey BSC1 cells after 20 hrs to EC50 for Vaccinia virus WR in BSC1 cells after 20 hrs by cell protection assay. In kind it is toxicity, cell-based, BSC-1. To be noted: read-out: Selectivity Index.
A short description of data set [4]: Cytotoxicity against african green monkey BSC1 cells after 120 hrs WST-1 based assay. In kind it is cell-based, BSC-1. To be noted: chlorocebus aethiops, read-out: TC50. The method in brief: as §1
On the technique in general: Tetrazolium dyes change colour on reduction, which living cells bring about.

A short description of data set [5]: Cytotoxicity against african green monkey BSC1 cells after 20 hrs WST-1 based assay. In kind it is cell-based, BSC-1. To be noted: chlorocebus aethiops, read-out: TC50. The procedure, abridged:
as §1

Data set [6] deals with Vaccinia virus. Briefly: Antiviral activity against Vaccinia virus WR in BSC1 cells assessed as retention of antiviral potency by measuring exogenous double stranded DNA trapping. To be noted: Orthopoxvirus vaccinia, BSC-1. In kind it is functional, organism-based.
The subject of data set [7] is Vaccinia virus. Briefly: Antiviral activity against Vaccinia virus WR in BSC1 cells assessed as protection from virus-induced lysis of cell monolayer after 20 hrs. As to conditions: Orthopoxvirus vaccinia, BSC-1, 20 h. In kind it is functional, organism-based.
Data set [8] concerns Vaccinia virus. Kind of data set: Antiviral activity against Vaccinia virus WR in BSC1 cells assessed as reduction in plaque formation after 20 hrs. As to conditions: Orthopoxvirus vaccinia, BSC-1, 20 h. It counts as functional, organism-based.
The nature of data set [9]: Selectivity index, TC50 for african green monkey BSC1 cells after 72 hrs to EC50 for Vaccinia virus WR in BSC1 cells after 72 hrs by cell protection assay. In kind it is toxicity, cell-based, BSC-1. To be noted: read-out: Selectivity Index.

pEC50, pIC50: −log10 of the molar value. The source made the active and inactive calls. The calls are words filed in the database; no cut-off is given here.

In the data set on Vaccinia virus [1], `CCn1c2ccccc2c2ccc(/C=N/n3cnnc3)cc21` showed a pIC50 of 3.88. Also, the CC50 at 72 h in data set [2] was 36 µM. Besides, in data set [3], the selectivity ratio at 20 h is more than 4. In addition, in data set [4], the CC50 at 120 h is 3 µM. Moreover, the CC50 at 20 h in data set [5] was more than 200 µM. The outcome in the data set with Vaccinia virus [6] was Active. In addition, the negative-log EC50 (pEC50) in the data set on Vaccinia virus [7] and in the data set with Vaccinia virus [8] was 4.30 in each case.
As for `Cc1cc(OC(=O)c2ccco2)nc(SCc2c(Cl)cccc2Cl)n1`, the pIC50 in the data set on Vaccinia virus [1] was 4.28. In [2], the CC50 at 72 h is more than 100 µM. Further, the selectivity ratio at 20 h in data set [3] is more than 2. The CC50 at 120 h in data set [4] is more than 100 µM. For the same compound, the CC50 at 20 h in data set [5] is more than 100 µM. In addition, the result in the data set on Vaccinia virus [6] was Active. The pEC50 is 4.00 in the data set on Vaccinia virus [7] and 4.12 in the data set with Vaccinia virus [8].
Compound `Cc1cc(/N=C/c2cc(Cl)cc(Cl)c2O)no1` had a pIC50 in the data set with Vaccinia virus [1] of 4.52. In addition, the CC50 at 72 h in data set [2] worked out at 50 µM. Further, the selectivity ratio at 20 h in data set [3] was more than 2.1. In [4], the CC50 at 120 h was 20 µM. Also, the CC50 at 20 h in data set [5] is more than 200 µM. The result in the data set with Vaccinia virus [6] was Active. Besides, the pEC50 in the data set on Vaccinia virus [7] was 4.02; in the data set with Vaccinia virus [8] it was 4.12.
`N=C1S/C(=C/c2ccco2)C(=O)N1c1nccs1`: the negative logarithm of the IC50 (pIC50) in the data set with Vaccinia virus [1] was 4.49. Besides, in [2], the CC50 at 72 h is more than 100 µM. In addition, the selectivity ratio at 20 h in data set [3] is more than 1.2. The CC50 at 120 h in data set [4] was found to be 50 µM. The CC50 at 20 h in data set [5] was more than 100 µM. The result in the data set with Vaccinia virus [6] was Active. For the same compound, the pEC50 is 4.10 in the data set with Vaccinia virus [7] and 4.12 in the data set with Vaccinia virus [8].
As to `COC(=O)c1cccc2c1-c1ccccc1/C2=N\O`, the pIC50 in the data set on Vaccinia virus [1] is 3.97. The selectivity ratio at 72 h in data set [9] turned out to be 3.2. Also, the selectivity ratio at 20 h in data set [3] turned out to be 13.2. For the same compound, the CC50 at 120 h in data set [4] worked out at 20 µM. Besides, in [5], the CC50 at 20 h came to 127 µM. The result in the data set on Vaccinia virus [6] was Active. For the same compound, the pEC50 in the data set with Vaccinia virus [7] is 5.02; in the data set with Vaccinia virus [8], 5.00.
In turn, `COc1ccc(-c2cc3ccccn3c2C(=O)c2cccnc2)c(OC)c1` had a pIC50 in the data set on Vaccinia virus [1] of 4.60. Further, the CC50 at 72 h in [2] was 152 µM. The selectivity ratio at 20 h in data set [3] was more than 2.3. Further, in data set [4], the CC50 at 120 h turned out to be 60 µM. For the same compound, in [5], the CC50 at 20 h was more than 200 µM. For the same compound, in the data set on Vaccinia virus [6], the result was inactive. Also, the pEC50 in the data set with Vaccinia virus [7] is 4.06; in the data set with Vaccinia virus [8] it was 4.00.
